In PMC6684259 (Current biology : CB, 2019):

Columns and labels:
Eg5 (kinesin-5) [1] = biological target: T1, Eg5 (kinesin-5) (Xenopus laevis, UniProt P28025); test: microtubule shrinkage assay with purified Eg5M in AMPPNP; type: biochemical
T1 sequence (P28025 1-368): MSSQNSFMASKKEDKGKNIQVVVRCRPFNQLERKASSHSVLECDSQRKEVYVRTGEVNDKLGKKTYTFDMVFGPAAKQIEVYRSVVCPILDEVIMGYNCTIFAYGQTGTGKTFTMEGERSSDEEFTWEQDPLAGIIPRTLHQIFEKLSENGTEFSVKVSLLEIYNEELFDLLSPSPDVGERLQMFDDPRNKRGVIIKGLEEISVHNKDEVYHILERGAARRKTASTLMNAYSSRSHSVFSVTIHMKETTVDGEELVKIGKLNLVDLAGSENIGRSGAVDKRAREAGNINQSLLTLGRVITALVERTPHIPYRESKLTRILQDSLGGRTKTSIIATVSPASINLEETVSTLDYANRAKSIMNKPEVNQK

Eg5 (kinesin-5) [2] = biological target: T1, Eg5 (kinesin-5); test: microtubule shrinkage assay with purified Eg5M plus inhibitor; type: biochemical
In short: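 Shrinkage run in BRB80 with oxygen scavenger and 0.2 mg/mL casein. Microtubules are grown from Cy5/biotin GMPCPP seeds with TMR-labeled bovine brain tubulin, 5 mM Mg-ATP and 2 mM Mg-GTP, ±His-purified motor (E. coli-expressed), for 20 min at 37°C. Catastrophe is triggered by flowing in 22°C tubulin-free buffer holding the same motor concentration. Shrinkage velocities come from tracked ends imaged on stage.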

SMILES	microtubule shrinkage assay with purified Eg5M in AMPPNP (TIRF) (Eg5 (kinesin-5) [1]) [nm/s]	microtubule shrinkage assay with purified Eg5M plus inhibitor (TIRF) (Eg5 (kinesin-5) [2]) [nm/s]
Nc1ncnc2c1ncn2[C@@H]1O[C@H](CO[P@](=O)(O)O[P@](=O)(O)NP(=O)(O)O)[C@@H](O)[C@H]1O [AMPPNP]	0.5	–
CC(C)(C)c1ccc2cc(C#N)c(C#N)cc2c1 [BRD9876]	–	0.2
